assay: Toxicity liver stage against HepG2, at 10uM; format: cell-based; design: test concentration 10 uM, cell line HepG2-A16-CD81EGFP; conditions: human, HepG2-A16-CD81EGFP cells; read-out: INHIBITION
Procedure, shortened: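 Uninfected HepG2-A16-CD81EGFP cells, 3 × 10^3 per well, 1536-well, plated on prespotted compound at 10 μM final, parasite-free screening media added to match infected plates; puromycin 10 μM positive, DMSO 0.5% negative; run in parallel with 48 h PbLuc assay at 37 °C, 5% CO2; viability by CellTiter-Glo luminescence, normalized to controls.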

Point of comparison: `O=C(c1[nH]nc(C2CC2)c1Cl)N1CCCC1`, cytotoxicity at 10 µM -3.78%. Against it:
- CC(C)(C)c1cc(C[C@H]2CNCC[C@H]2CC(=O)NC2CCCCC2)no1 — higher, 2.82%
- Cc1ccc(CN2C[C@H]3CN(Cc4ccccc4Cl)CCN3C2=O)cc1 — lower, -10.3%
- O=C(C1CCOCC1)N1CCN2C(=O)N(Cc3ccc(F)cc3)C[C@H]2C1 — higher, -1.34%
- Cc1ccc(-c2cn3c(n2)CO[C@@H](CNCc2nccs2)C3)cc1 — lower, -7.31%
- COc1ccc2c(ccn2CCC(=O)Nc2n[nH]c(C(C)C)n2)c1 — higher, 3.3%
- O=C(Nc1nc2c(s1)CCC2)NC1CCCC1 — lower, -8.6%
- O=S(=O)(NCCC(O)c1cccs1)c1ccccc1Cl (stereo not given) — higher, 1.87%
- CC(=O)N1CCN(C(=O)Nc2ccccc2)CC2(CC(=O)N(C)C2)C1 (stereo not given) — lower, -8.93%
- O=C(N[C@]12CC1CN(C(=O)c1ccco1)C2)c1cccc(F)c1 (stereo not given in full) — lower, -15.3%
- Cc1ccc(S(=O)(=O)N2C[C@@H]3CCN[C@@H]3C2)cc1 — higher, 2.94%
- CC(C)CNC(=O)c1nc2c(s1)CCN(C(=O)c1cccnc1)CC2 — higher, 7.1%
- Cc1ccccc1N1CC2(CCN(c3nncs3)C2)CC1=O (stereo not given) — lower, -7.74%
- Cc1cnc(N2CC[C@@H]3CN(CCC(C)C)S(=O)(=O)[C@@H]3CC2)nc1 — higher, -3.1%
- Cn1nc(C#N)c2c1CN(C(=O)c1ccsc1)CCC2 — lower, -126%
- O=C(NCCCN1CCCC1=O)c1nc(-c2ccc3cc[nH]c3c2)no1 — lower, -7.99%
- CC(C)n1[nH]c(=O)c2c1NC(=O)CC2c1cccc(O)c1 (stereo not given) — higher, 10.6%
- O=C(Nc1nc2c(s1)CN(S(=O)(=O)C1CC1)CC2)c1c(F)cccc1F — lower, -14.1%
- O=C(c1nc(-c2ccc3cc[nH]c3c2)no1)N1CCCC1 — higher, -3.29%
- COCC1COCCC12CCN(C(=O)CCOc1ccccc1)CC2 (stereo not given) — lower, -18.7%
- Cc1ccc(CNc2cc3[nH]c(O)nc3cc2C)cc1 — higher, 22.2%
- Cc1cc(C)nc(N(C)CCn2ccnc2C)n1 — lower, -5.42%
- CC1CCc2nn(CCNC(=O)Cc3cccs3)c(=O)cc2C1 (stereo not given) — higher, 6.83%
- CC(C)(CNC(=O)C(C)(C)Oc1ccc2c(c1)CCCC2=O)C(N)=O — higher, -2.25%
- O=C(Nc1cccnc1)Nc1ccn(CC(F)F)n1 — lower, -4.63%
- OCCN1CCCCC1C1OCCO1 (stereo not given) — higher, 6.66%
- CNC(=O)C1Cc2ccccc2CN1C(=O)CC(C)C (stereo not given) — lower, -150%
- COc1ccccc1C(C)(C)NC(=O)c1ccc(F)c(NC(C)=O)c1 — lower, -142%
- O=C(O)c1cnc(OCC2CC2)c(Cl)c1 — lower, -5.38%
- NC(=O)CN(Cc1ncc(-c2ccc(Cl)cc2)o1)C1CCCC1 — higher, -1.99%
- Cc1noc(C2CCN(Cn3cc(Br)cn3)CC2)n1 — higher, 0.277%
- COc1ccc(CNC(=O)N2CCCN(CC3CCCCC3)CC2)cn1 — higher, -3.36%
- Cc1noc(C)c1CC(=O)NCCN1CCN(S(C)(=O)=O)CC1 — lower, -5.87%
- CC(Nc1cccc2c1OCCO2)C(=O)NC(N)=O (stereo not given) — higher, 2.76%
- CCNC(=O)NC(=O)CNC(C)(CC)c1nc(C)cs1 (stereo not given) — higher, 6.99%
- CCN(CC(F)(F)F)C(=O)C1CCCN(Cc2ccno2)C1 (stereo not given) — higher, -2.33%
- CC(C)OCCC(=O)Nc1cccc(N2CCN(CC3CC3)CC2)c1 — higher, -1.11%
- COCCNC(=O)Nc1ccc(CN2CCOC2=O)cc1 — lower, -4.62%
- Cn1nc2c(cc1=O)CN(CC(=O)Nc1cc(C(C)(C)C)no1)CC2 — lower, -4.1%
- Cc1cccc(OCC(O)CNCc2c(C)nn(C)c2N(C)C)c1 (stereo not given) — higher, -2.45%
- COc1ccc(C2CCCN2S(=O)(=O)N(C)C)cc1 (stereo not given) — higher, 5.08%
- CCn1ncc2c1CCCC2NCc1csc(COC)n1 (stereo not given) — higher, 1.17%
- Cc1cccc(C(=O)Nc2cccc3c2CCCC3)n1 — higher, -2.35%
- O=S(=O)(CCCS(=O)(=O)c1ccc2c(c1)OCCCO2)c1ccccc1 — higher, -2.76%
- O=S1(=O)CCC(N2CCN(c3cc(C(F)(F)F)ccn3)CC2)C1 (stereo not given) — lower, -3.97%
- COc1cccc(CN(C(=O)Nc2nncs2)C2CCC(O)CC2)c1 (stereo not given) — higher, -0.67%
- Cn1cc(CNC(=O)C2COCC(=O)N2Cc2ccccc2)cn1 (stereo not given) — lower, -4.88%
- CCCn1ccnc1SCCNS(=O)(=O)c1ccccc1 — lower, -12.8%
- Cc1cnn(CC(C)NCC(=O)NCCc2cccs2)c1 (stereo not given) — higher, 6.41%
- CC(O)CN1CCC(CN(C)Cc2ccc(C(N)=O)cc2)CC1 (stereo not given) — higher, -1.66%
- CC(CNC(=O)NCc1ccsc1)CC1(C)OCCO1 (stereo not given) — higher, 1.24%
- CCCc1cc(NC(=O)c2cccc(N3CCCNC3=O)c2)n[nH]1 — higher, 3.14%
- COc1c(CNC2(c3ccc(Cl)cc3)CCC2)c(C)nn1C — higher, 4.22%
- CC(C)C1CN(C(=O)Nc2cnn(CC(F)F)c2)CCS1 (stereo not given) — higher, 12.6%
- O=S(=O)(Cc1ccccc1Cl)NC(CO)c1ccco1 (stereo not given) — lower, -6.86%
- CC(C)(CC(=O)N(CC(N)=O)C1CCCC1)c1ccccc1 — lower, -4.95%
- Cc1ccc(S(=O)(=O)N2CSCC2C(=O)N(C)C2CC2)cc1Cl (stereo not given) — lower, -9.42%
- NC(=O)CN1CCC(C(=O)NCc2ccc3c(c2)OCCCO3)CC1 — lower, -6.42%
- O=c1n(CC2COCCO2)nc(CC2CCNCC2)n1-c1ccccc1 (stereo not given) — higher, -3.41%
- O=C1CCC2(CCN(Cc3nccs3)CC2)CN1CCCO — lower, -7.56%
- Cc1nn(CC(=O)NCCc2ccncc2)c(=O)n1Cc1ccccc1 — higher, 18.5%
- COCCOCC(=O)N1CCCC(c2ncc[nH]2)C1 (stereo not given) — lower, -4.59%
- CCCc1nnc(NC2CCN(C3CCCC3)CC2)o1 — higher, -2.66%
- COc1ccc(NC(=O)CCC2CCCN(S(=O)(=O)C3CC3)C2)c(C)c1 (stereo not given) — higher, -3.41%
- CC(=O)c1ccc(NC(=O)NC(C(=O)N(C)C)C(C)C)cc1 (stereo not given) — lower, -5.55%
- NS(=O)(=O)c1ccc(F)c(C(=O)NCCSC2CCCCC2)c1 — higher, 4.69%
- Nc1nnc(CCCNc2ncnc3c2CCN(C(=O)C2CC2)C3)s1 — lower, -3.94%
- Cc1cc(C)nc(N2CCC(c3nnc(CN(C)C)n3C3CC3)CC2)n1 — higher, -0.578%
- CNC(=O)[C@@H]1C[C@@H](N)CN1Cc1cc2cc(C)cc(C)c2[nH]c1=O — lower, -5.23%
- CCCNc1ncc(CN2CCOC(Cc3cccc(F)c3)C2)cn1 (stereo not given) — lower, -8.65%
- COc1cccc2c1OCC(C(=O)N1CCN(C3CCCC3)C(=O)C1)C2 (stereo not given) — lower, -4.9%
- CCn1ncc2[nH]c(-c3ccc(OC)c(COC)c3)nc21 — higher, 6.34%
- O=C(CCc1nc(Cl)n[nH]1)N1C[C@@H](CN2CCCCCC2)[C@@H](CO)C1 — higher, 0.152%
- Cc1cc(NCc2ccc(CO)cc2)n2nc(C)cc2n1 — lower, -7.38%
- CSCC[C@H](NC(C)=O)c1nc(CCc2ccccc2)n[nH]1 — higher, 5.08%
- Cc1ccc(C(=O)N2CC[C@H](N3CCOCC3)[C@H](CCCO)C2)cc1O — lower, -154%
- Nc1cc(-c2cccc3ccnn23)ccn1 — higher, 0.858%
- CN(C)C(=O)N1CCn2nc(CNC(=O)CCc3ccccn3)cc2C1 — higher, -3.32%
- Cc1cc(N(C)Cc2cc(C)on2)n2nc(C)c(C)c2n1 — higher, 19.2%
- Cc1cc(C)n(NC(=O)c2ccccc2C)c(=O)c1 — lower, -5.05%
- CCc1noc(CN2CCCN(Cc3cccs3)CC2)n1 — higher, 2.76%
- CCc1nc2n(n1)CC(NCc1cc(OC)c3c(c1)OCCO3)CC2 (stereo not given) — lower, -4.93%
- Cn1cnnc1C1CCCN(C(=O)NCCCn2cccn2)C1 (stereo not given) — lower, -5.42%
- CCN1CCOC(CNCc2ccccc2OCc2cccnc2)C1 (stereo not given) — lower, -13.1%
- O=C(CCN1CCCC1=O)Nc1cnn(-c2ccccc2Cl)c1 — higher, 5.65%
- Cc1nnc(CN(Cc2ccc3c(c2)OCO3)C2CCC(C)CC2)o1 (stereo not given) — higher, -1.89%
- OC(CN1CCN(Cc2nc(C3CC3)no2)CC1)c1ccccc1 (stereo not given) — lower, -10.9%
- CCOc1ncccc1C(=O)N1CCC(Nc2ccc(C)nn2)CC1 — lower, -20.6%
- Cc1cccc(OCCN2CCCC(c3cc(C(N)=O)[nH]n3)C2)c1 (stereo not given) — lower, -11.9%
- O=C(NCc1ccc(-n2cncn2)nc1)c1ccc2c(c1)CCC2 — lower, -16.5%
- CCn1cc(CN2CCCN(C(=O)c3ccc(C)nc3)CC2)cn1 — lower, -10.4%
- Cc1nc(C)n(CC2CCCCN2Cc2cscn2)n1 (stereo not given) — lower, -5.26%
- Cc1nc(C)n(CC2CCCN2Cc2cnc(C)s2)n1 (stereo not given) — higher, 0.0757%
- O=C(c1ccc2[nH]nnc2c1)N1CCCC(n2cccn2)C1 (stereo not given) — higher, -1.56%
- CC(=O)Nc1nc(C(=O)NC(C)c2ccc(F)cc2)cs1 (stereo not given) — higher, -0.168%
- CN1CC(=O)N(c2cccnc2)CC12CCN(C(=O)c1cccn1C)C2 (stereo not given) — higher, 1.14%
- CN(C)C(=O)COCC1CN(Cc2cccs2)Cc2ncn(C)c21 (stereo not given) — higher, 13.1%
- Cc1cccc(CO[C@@H]2CC[C@H]3[C@H]2OCCN3Cc2cc(C)on2)n1 — higher, -3.59%
- CN(C)C(=O)COCc1cncc2c1CCN(Cc1ccccc1)C2 — lower, -4.24%
- O=C(NCc1cncc2c1CCN(CC1CCOC1)C2)c1ccco1 (stereo not given) — lower, -9.55%
- c1coc(CN2Cc3ccnn3CC(COCC3CC3)C2)c1 (stereo not given) — lower, -153%
- CCS(=O)(=O)N1CCC[C@]2(C(=O)N(C)C)CN(c3ncccn3)C[C@@H]2C1 — higher, -3.26%
- CC(=O)N1CCCC2(CN(Cc3ccc(C)s3)CCO2)C1 (stereo not given) — higher, 0.102%
- O=C(N[C@@H]1CN(C2CCCC2)C[C@@H]2CCCO[C@@H]21)c1cnccn1 — higher, -1.58%
- CN(Cc1ccco1)C[C@H]1OC[C@@H]2CCN(Cc3ccncc3)C[C@@H]21 — higher, -1.62%
- CNC(=O)[C@@H]1CCO[C@@H]2CCN(C3CCOCC3)C[C@@H]21 — higher, 6.67%
- COCCN1C(=O)[C@@H]2CC[C@H]1CN(c1nccc(C3CCCC3)n1)C2 — higher, 7.67%
- O=C(c1ccccc1)N1C[C@H]2CC[C@@H](C1)N(S(=O)(=O)c1cccnc1)C2 — lower, -9.33%
- CCN1C(=O)CCC12CCC(NC(=O)c1cc(C)on1)CC2 (stereo not given) — higher, -0.0663%
- CN1CCc2c(sc3c2C(=O)NC(C=Cc2ccccc2)N3)C1 (stereo not given) — higher, 6.33%
